Test results published in ChEMBL document CHEMBL1155590, “Two novel cytotoxic benzofuran derivatives from Brazilian propolis” (2000).
In brackets after ≈: the same amount, converted by molar mass.

Key:
Assay type in all cases: functional
Mus musculus = species: Mus musculus; assay: (§1) Cytotoxicity against mouse 26-L5 cells by MTT assay
In short: (§2)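 MTT viability read-out, run by a previously described method. Cells were highly liver-metastatic murine colon 26-L5 carcinoma and human HT-1080 fibrosarcoma.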

HT-1080 = assay: Cytotoxicity against human HT1080 cells by MTT assay; conditions: for EC50: read-out: ED50 (the source's name); in short: as §2
[1] = as §1; conditions: read-out: ED50 (the source's name); in short: as §2

**Q.** With `C=C(C)C1Cc2cc(/C=C/C(=O)O)cc(CC=C(C)C)c2O1` (configuration not stated) as the compound, how does the Activity (Mus musculus) read?
**A.** Not toxic

**Q.** And the Activity (HT-1080)?
**A.** Not toxic

**Q.** With `COc1ccc(-c2oc3cc(O)c(OC)c(O)c3c(=O)c2O)cc1` [BETULETOL] as the compound, how does the EC50 [1] read?
**A.** < 8 µg/mL

**Q.** And the EC50 (HT-1080)?
**A.** < 8 µg/mL

**Q.** Which EC50 [1] does the source give for `COc1ccc(-c2oc3cc(O)cc(O)c3c(=O)c2OC)cc1` [ERMANIN] here?
**A.** < 8 µg/mL

**Q.** What about the EC50 (HT-1080) of the same compound?
**A.** < 8 µg/mL

**Q.** What does the source list for `COc1ccc(-c2oc3cc(O)cc(O)c3c(=O)c2O)cc1` [KAEMPFERIDE]?
**A.** EC50 [1]: < 8 µg/mL; EC50 (HT-1080): < 8 µg/mL

**Q.** For `COc1cc([C@@H]2OC=C(c3cc4cc(O)c(C(C)=O)cc4o3)C[C@H]2COC(C)=O)ccc1O` [PROPOLIS-BENZOFURAN A], which EC50 [1] is on record?
**A.** 12.4 µg/mL (≈ 27.4 µM)

**Q.** What about the EC50 (HT-1080) of the same compound?
**A.** 13.9 µg/mL (≈ 30.7 µM)

**Q.** With `COc1cc([C@@H]2c3c(oc4cc(C(C)=O)c(O)cc34)C(=O)C[C@H]2COC(C)=O)ccc1O` [PROPOLIS-BENZOFURAN B] as the compound, how does the EC50 [1] read?
**A.** 13.7 µg/mL (≈ 31.2 µM)

**Q.** And the EC50 (HT-1080)?
**A.** 43.2 µg/mL (≈ 98.5 µM)
